Source: ChEMBL document CHEMBL1938308, “Discovery of potent, selective and orally bioavailable triaryl-sulfonamide based PTP1B inhibitors” (Bioorg Med Chem Lett, 2012)
The source made the active and inactive calls. The calls are words filed in the database; no cut-off is given here.

What was measured:
[1] = target: T1, Tyrosine-protein phosphatase non-receptor type 2 (Homo sapiens, UniProt P17706); test: Inhibition of TCPTP
T1 sequence (P17706 whole entry): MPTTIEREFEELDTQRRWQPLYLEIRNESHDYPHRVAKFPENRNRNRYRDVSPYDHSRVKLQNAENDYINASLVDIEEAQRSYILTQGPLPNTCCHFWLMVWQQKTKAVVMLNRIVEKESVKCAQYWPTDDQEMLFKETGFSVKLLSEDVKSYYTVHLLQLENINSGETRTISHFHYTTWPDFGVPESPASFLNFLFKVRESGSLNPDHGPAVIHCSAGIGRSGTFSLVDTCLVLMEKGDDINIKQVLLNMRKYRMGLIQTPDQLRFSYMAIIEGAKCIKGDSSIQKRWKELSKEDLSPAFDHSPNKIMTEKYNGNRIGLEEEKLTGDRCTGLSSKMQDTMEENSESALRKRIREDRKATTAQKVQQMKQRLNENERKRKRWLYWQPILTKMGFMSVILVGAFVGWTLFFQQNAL

[2] = target: T2, Tyrosine-protein phosphatase non-receptor type 1 (Homo sapiens, UniProt P18031); test: Inhibition of PTP1B assessed as para-nitrophenyl phosphate catalyzed hydrolysis of para-nitrophenol by p-NPP assay
T2 sequence (P18031 whole entry): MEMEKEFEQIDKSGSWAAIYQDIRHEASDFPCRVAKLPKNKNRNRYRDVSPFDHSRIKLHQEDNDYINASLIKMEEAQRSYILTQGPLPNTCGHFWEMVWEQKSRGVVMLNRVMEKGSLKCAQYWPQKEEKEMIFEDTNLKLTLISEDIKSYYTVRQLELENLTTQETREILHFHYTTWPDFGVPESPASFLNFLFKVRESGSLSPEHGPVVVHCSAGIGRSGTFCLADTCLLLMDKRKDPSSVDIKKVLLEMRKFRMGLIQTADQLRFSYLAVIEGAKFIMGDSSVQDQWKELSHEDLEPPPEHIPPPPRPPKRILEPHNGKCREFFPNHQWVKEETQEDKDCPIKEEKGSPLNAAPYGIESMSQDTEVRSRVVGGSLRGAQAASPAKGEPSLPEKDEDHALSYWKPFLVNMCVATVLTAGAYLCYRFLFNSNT
How it was run: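 Enzymatic pNPP assay: initial rate of PTP1B-catalyzed pNPP hydrolysis read at 405 nm. IC50 determined at a fixed pNPP concentration of 1 mM. n = 3, mean ± SD.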

[3] = Selectivity ratio of IC50 for SHP1 to IC50 for PTP1B
[4] = Tmax in fasted C57BL/6J mouse at 20 mg/kg, po; format: ADME, organism-based; set-up: dose 20 mg/kg, route oral; conditions: in vivo
How it was run: (§1)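 Male C57BL/6J mice (n = 6), fasted overnight, single 20 mg/kg dose by body weight, given po or iv. Plasma separated at 4 °C, stored at −70 °C, then quantified by LC–MS/MS. %F taken from po AUC relative to iv AUC. Mean ± SD.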

[5] = Selectivity ratio of IC50 for LAR to IC50 for PTP1B
[6] = AUC in fasted C57BL/6J mouse at 20 mg/kg, iv; format: ADME, organism-based; set-up: dose 20 mg/kg, route intravenous; conditions: plasma; how it was run: as §1
[7] = Oral bioavailability in fasted C57BL/6J mouse at 20 mg/kg; format: ADME, organism-based; conditions: in vivo; how it was run: as §1
[8] = Selectivity ratio of IC50 for CD45 to IC50 for PTP1B
[9] = Selectivity ratio of IC50 for PTPalpha to IC50 for PTP1B
[10] = tested on: Mus musculus; test: Antidiabetic activity in fasted C57BL/6J mouse assessed as reduction in serum AUC glucose level at 20 mg/kg, po after 240 mins by intraperitoneal glucose tolerance test relative to control; format: functional
How it was run: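 Overnight-fasted male C57BL/6J mice dosed orally at 20 mg/kg 0.5 h before an intraperitoneal glucose load of 1.5 g/kg. Blood taken at 0, 30, 60, 120 and 240 min, and serum glucose measured promptly by GOD-POD method in duplicate. AUC 0–240 min compared with vehicle control. Two-way ANOVA with Bonferroni post test, mean ± SEM.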

[11] = Selectivity ratio of IC50 for TCPTP to IC50 for PTP1B
[12] = Half life in fasted C57BL/6J mouse at 20 mg/kg, po; format: ADME, organism-based; set-up: dose 20 mg/kg, route oral; conditions: in vivo; how it was run: as §1
[13] = Selectivity ratio of IC50 for SHP2 to IC50 for PTP1B
[14] = AUC (0 to infinity) in fasted C57BL/6J mouse at 20 mg/kg, po; format: ADME, organism-based; set-up: time infinity, dose 20 mg/kg, route oral; conditions: plasma; how it was run: as §1
[15] = Cmax in fasted C57BL/6J mouse at 20 mg/kg, po; format: ADME, organism-based; set-up: dose 20 mg/kg, route oral; conditions: in vivo; how it was run: as §1

Structure (SMILES): O=C(O)COc1ccc(S(=O)(=O)N(Cc2ccc(-c3csnn3)cc2)Cc2ccc3cc(F)c(C(F)(F)P(=O)(O)O)cc3n2)cc1
- IC50 [1]: 990 nM
- IC50 [2]: 11 nM
- Ratio IC50 [3]: > 5000
- Tmax [4]: 41.4 min
- Ratio IC50 [5]: > 5000
- AUC [6]: 147000 ng·h/mL
- bioavailability [7]: 0.9%
- Ratio IC50 [8]: > 5000
- Ratio IC50 [9]: > 5000
- Activity [10]: 19.18 mg/dL
- Ratio IC50 [11]: 90
- half-life [12]: 59.4 min
- Ratio IC50 [13]: > 5000
- AUC(0-inf) [14]: 1320 ng·h/mL
- Cmax [15]: 960 ng/mL

Structure (SMILES): NS(=O)(=O)C(F)(F)c1cc2cc(CN(Cc3ccc(-c4csnn4)cc3)S(=O)(=O)c3ccc(OCC(=O)O)cc3)ccc2cc1F
- IC50 [2]: 35 nM

Structure (SMILES): O=C(O)COc1ccc(S(=O)(=O)N(Cc2ccc(-c3csnn3)cc2)Cc2ccc(C3CC(=O)NS3(=O)=O)c(F)c2)cc1 (stereo not given)
- IC50 [2]: 460 nM

Structure (SMILES): O=C(c1ccccc1)C(Cc1ccc2cc(Br)c(C(F)(F)P(=O)(O)O)cc2c1)(Cc1ccc2cc(Br)c(C(F)(F)P(=O)(O)O)cc2c1)n1nnc2ccccc21
- Ratio IC50 [11]: 116

Structure (SMILES): O=C(O)COc1ccc(S(=O)(=O)N(Cc2ccc(-c3csnn3)cc2)Cc2ccc(Br)c(C(F)(F)P(=O)(O)O)c2)cc1
- IC50 [2]: 288 nM

Structure (SMILES): NS(=O)(=O)C(F)(F)c1ccc(CN(Cc2ccc(-c3csnn3)cc2)S(=O)(=O)c2ccc(OCC(=O)O)cc2)cc1Br
- IC50 [2]: 47 nM

Structure (SMILES): O=C(O)COc1ccc(S(=O)(=O)N(Cc2ccc(-c3csnn3)cc2)Cc2ccc(F)c(C(F)(F)P(=O)(O)O)c2)cc1
- IC50 [2]: 141 nM

Structure (SMILES): O=C(O)COc1ccc(S(=O)(=O)N(Cc2ccc(-c3csnn3)cc2)Cc2ccc3cc(F)c(C(F)(F)P(=O)(O)O)cc3c2)cc1
- IC50 [1]: 870 nM
- IC50 [2]: 9 nM
- Ratio IC50 [3]: > 5000
- Tmax [4]: 18.6 min
- Ratio IC50 [5]: > 5000
- AUC [6]: 137000 ng·h/mL
- bioavailability [7]: 6.51%
- Ratio IC50 [8]: > 5000
- Ratio IC50 [9]: > 5000
- Activity [10]: 52.8 mg/dL
- Ratio IC50 [11]: 96
- half-life [12]: 418 min
- Ratio IC50 [13]: > 5000
- AUC(0-inf) [14]: 8910 ng·h/mL
- Cmax [15]: 6300 ng/mL

Structure (SMILES): NS(=O)(=O)C(F)(F)c1cc2nc(CN(Cc3ccc(-c4csnn4)cc3)S(=O)(=O)c3ccc(OCC(=O)O)cc3)ccc2cc1F
- IC50 [2]: 38 nM

Structure (SMILES): NS(=O)(=O)C(F)(F)c1cc2nc(CN(Cc3ccc(-c4csnn4)cc3)S(=O)(=O)c3ccc(OCC(=O)O)cc3)ccc2cc1Br
- IC50 [2]: 41 nM

Structure (SMILES): O=C(O)COc1ccc(S(=O)(=O)N(Cc2ccc(-c3csnn3)cc2)Cc2ccc3cc(Br)c(C(F)(F)P(=O)(O)O)cc3n2)cc1
- IC50 [2]: 18 nM

Structure (SMILES): O=C(O)COc1ccc(S(=O)(=O)N(Cc2ccc(-c3csnn3)cc2)Cc2ccc(C3CC(=O)NS3(=O)=O)c(Br)c2)cc1 (stereo not given)
- IC50 [2]: 480 nM

Structure (SMILES): O=C(O)COc1ccc(S(=O)(=O)N(Cc2ccc(-c3csnn3)cc2)Cc2ccc(C3CC(=O)NS3(=O)=O)cc2)cc1 (stereo not given)
- IC50 [2]: 500 nM

Structure (SMILES): O=C(O)COc1ccc(S(=O)(=O)N(Cc2ccc(-c3csnn3)cc2)Cc2ccc3cc(Br)c(C(F)(F)P(=O)(O)O)cc3c2)cc1
- IC50 [2]: 17 nM

Structure (SMILES): O=C(O)COc1ccc(S(=O)(=O)N(Cc2ccc(-c3csnn3)cc2)Cc2ccc(C(F)(F)P(=O)(O)O)c(F)c2)cc1
- IC50 [1]: 870 nM
- IC50 [2]: 35 nM
- Ratio IC50 [3]: > 5000
- Ratio IC50 [5]: > 5000
- Ratio IC50 [8]: > 5000
- Ratio IC50 [9]: > 5000
- Ratio IC50 [11]: 24
- Ratio IC50 [13]: > 5000

Structure (SMILES): NS(=O)(=O)C(F)(F)c1ccc(CN(Cc2ccc(-c3csnn3)cc2)S(=O)(=O)c2ccc(OCC(=O)O)cc2)cc1F
- IC50 [1]: 620 nM
- IC50 [2]: 31 nM
- Ratio IC50 [3]: > 5000
- Ratio IC50 [5]: > 5000
- Ratio IC50 [8]: > 5000
- Ratio IC50 [9]: > 5000
- Ratio IC50 [11]: 20
- Ratio IC50 [13]: > 5000

Structure (SMILES): Cc1cc(CN(Cc2ccc(-c3csnn3)cc2)S(=O)(=O)c2ccc(OCC(=O)O)cc2)ccc1C1CC(=O)NS1(=O)=O (stereo not given)
- IC50 [2]: 470 nM

Structure (SMILES): O=C(O)COc1ccc(S(=O)(=O)N(Cc2ccc(-c3csnn3)cc2)Cc2ccc(C(F)(F)P(=O)(O)O)c(Br)c2)cc1
- IC50 [1]: 750 nM
- IC50 [2]: 50 nM
- Ratio IC50 [3]: > 5000
- Ratio IC50 [5]: > 5000
- Ratio IC50 [8]: > 5000
- Ratio IC50 [9]: > 5000
- Ratio IC50 [11]: 15
- Ratio IC50 [13]: > 5000

Structure (SMILES): NS(=O)(=O)C(F)(F)c1cc2cc(CN(Cc3ccc(-c4csnn4)cc3)S(=O)(=O)c3ccc(OCC(=O)O)cc3)ccc2cc1Br
- IC50 [2]: 39 nM

Structure (SMILES): O=C(O)COc1ccc(S(=O)(=O)N(Cc2ccc(-c3csnn3)cc2)Cc2ccc(C(F)(F)P(=O)(O)O)cc2)cc1
- Activity [10]: inactive
- Ratio IC50 [11]: 7
